According to publication PMC5992016 (Movement disorders : official journal of the Movement …, 2018):
Counter-ions that a name gives are not always drawn.

Assays:
[1] = system: L-Dopa-induced dyskinesias in MPTP-treated macaques; assay: Acute co-administration with s.c. L-Dopa: LID scores; assay type: in vivo, Macaca fascicularis; conditions: L-Dopa optimal dose s.c.; amantadine 5 or 10 mg/kg s.c.
Outline: (§1)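 Used MPTP macaques (3 male, 2 female) on oral carbidopa/levodopa maintenance. Optimal s.c. L-Dopa methyl ester dose (MDS reduction 50–75%) was set per animal, with benserazide at one quarter. Amantadine or test compound (DMSO/cremophor) or vehicle was given s.c. just before. Blinded live and video scoring ran off-state, then from 30 min every 20 min. Part II: peak (50 min) and summed total. Part I: MDS AUC. Triplicate runs were averaged.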

[2] = system: parkinsonian motor disability in MPTP-treated macaques; assay: Acute co-administration with s.c. L-Dopa: motor disability scores; assay type: in vivo, Macaca fascicularis; conditions: amantadine 5 and 10 mg/kg s.c.
Outline: as §1

[3] = system: hand movement speed in MPTP-treated macaques; assay: Acute co-administration with s.c. L-Dopa: Klüver board test; assay type: in vivo, Macaca fascicularis
[4] = system: AIMs (abnormal involuntary movements) in rodents; conditions: cited from earlier work; for effect on AIMs in rodents: inhibitor of PDEs 5, 6 and 9

Which “effect on LID compared with MR1916” value [1] does the source give for `NC12CC3CC(CC(C3)C1)C2` [amantadine, amantadine hydrochloride] here?
Its value is “similar”.

What about the “effect on MDS in the on state” value ([2]; L-Dopa optimal dose s.c.) of the same compound?
The value was “significantly increased MDS”.

And the “effect on MDS” value ([2]; L-Dopa suboptimal dose s.c.)?
Its value is “reduced the beneficial effect of L-Dopa on MDS”.

And the “movement speed (time) in KBT in the on state” value ([3]; L-Dopa optimal dose s.c., amantadine 10 mg/kg s.c.)?
The value was “increased”.

What about the “movement speed (time) in KBT” value ([3]; L-Dopa suboptimal dose s.c., highest dose (MR1916 0.05 mg/kg, amantadine 10 mg/kg s.c.)) of the same compound?
The value was “increased”.

With `CCCOc1ccccc1-c1nc2nn[nH]c2c(=O)[nH]1` [zaprinast] as the compound, how does the “effect on AIMs in rodents” value [4] read?
Its value is “improves AIMs”.

For `FC(F)(F)Cn1cc(-c2ccncc2)c(-c2ccc(OCc3ccc4ccccc4n3)cc2)n1` [TP-10], which “antidyskinetic effects in rodents” value ([4]; preliminary tests) is on record?
The value was “antidyskinetic effects”.

For `CCCOc1ccc(S(=O)(=O)N2CCN(CC)CC2)cc1-c1nc2c(CC)n(Cc3ccccn3)nc2c(=O)[nH]1` [UK343664], which “effect on AIMs in rodents” value [4] is on record?
Its value is “improves AIMs”.
